Values after ≈ are worked out from the molar mass of the structure shown.
Assays:
[1] = WHO-TDR: Cytotoxicity; assay type: toxicity, cell-based; conditions: human, MRC5 cells
Plasmodium falciparum K1 = experiment: WHO-TDR: Malaria; assay type: functional, organism-based, Homo sapiens; conditions: Erythrocyte
In short: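 Following previously published standard procedures, with a reference drug serving as positive control, compounds were tested on the Plasmodium falciparum K1 strain inside human red blood cells. The 10,000-compound diverse set came from Life Chemicals after filtering for drug-likeness and reactive groups. Potency against the parasite appears as IC50.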

Trypanosoma cruzi = experiment: WHO-TDR: Chagas disease; assay type: functional, organism-based, Homo sapiens; conditions: MRC5
In short: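 Each IC50 reflects antiparasitic potency against intracellular amastigotes of Trypanosoma cruzi Tulahuen CL2 beta-galactosidase strain. These were cultured in MRC-5SV2 human lung fibroblasts and exposed to a 10,000-compound diverse Life Chemicals library screened according to published standard procedures with a reference drug as positive control.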

[2] = tested on: Trypanosoma brucei brucei; experiment: WHO-TDR: Human African Trypanosomiasis (HAT); assay type: functional, organism-based; conditions: Squib-427
In short: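 Bloodstream forms of the Trypanosoma brucei Squib 427 strain were tested in a whole-organism screen with a diverse library from Life Chemicals of 10,000 compounds. Before screening, the library was filtered for drug-likeness and for reactive groups. The assay used previously published standard procedures and included reference drugs as positive controls. Potency against the parasite is expressed as IC50.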

Leishmania infantum = experiment: WHO-TDR: Leishmaniasis; assay type: functional, organism-based, Mus musculus; conditions: Macrophage
In short: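 Following previously published standard procedures, a whole-organism screen was run on Leishmania infantum MHOM/MA(BE)/67 amastigotes within murine peritoneal macrophages, with a reference drug as positive control. The 10,000 compounds tested formed a diverse Life Chemicals library filtered for drug-likeness and reactive groups. Potency against the parasite is reported as IC50.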

Schistosoma mansoni = experiment: WHO-TDR: Schistosomiasis; assay type: functional; design: concentration or dose not given beside the values
In short: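 Activity appears as percent inhibition and as IC50. The underlying screen tested a diverse library of 10,000 compounds, supplied by Life Chemicals, on whole larval and/or adult worms of the Puerto Rican strain of Schistosoma mansoni.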

Onchocerca lienalis = experiment: WHO-TDR: Onchocerciasis; assay type: functional; design: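 at 12.5 µM on microfilariae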
In short: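 Following previously published standard procedures, with reference drugs as positive controls, a diverse Life Chemicals library was tested on whole Onchocerca ochengi or Onchocerca lienalis microfilariae. The library held 10,000 compounds filtered for drug-likeness and reactive groups. Activity is recorded both as percent inhibition and as IC50.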

Brugia malayi = experiment: WHO-TDR: Lymphatic Filariasis; assay type: functional; design: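 tested at 10 µM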
In short: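 Following previously published standard procedures, compounds were tested on whole Brugia malayi microfilariae, with reference drugs as positive controls. They came from a diverse Life Chemicals collection of 10,000 compounds filtered for drug-likeness and reactive groups. Results appear as percent inhibition and as IC50.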

| SMILES | IC50 (Plasmodium falciparum K1) [µg/mL] | IC50 [2] [µg/mL] | IC50 (Leishmania infantum) [µg/mL] | IC50 [1] [µg/mL] | IC50 (Trypanosoma cruzi) [µg/mL] | % Inhibition (Schistosoma mansoni) [%] | % Inhibition (Onchocerca lienalis) [%] | % Inhibition (Brugia malayi) [%] |
| --- | --- | --- | --- | --- | --- | --- | --- | --- |
| COc1ccc(Cl)c2sc(N(CCCN(C)C)C(=O)c3ccc(Br)s3)nc12 | > 15.8 | 5.66 (≈ 11.6 µM) | 0.51 (≈ 1.04 µM) | 6.71 (≈ 13.7 µM) | 1.77 (≈ 3.62 µM) | 100 | 0 | 0 |
| Cc1ccc2sc(N(CCN(C)C)C(=O)C3CCN(S(=O)(=O)c4cccs4)CC3)nc2c1C | 3.81 (≈ 7.51 µM) | 5.21 (≈ 10.3 µM) | > 16.3 | 1.94 (≈ 3.84 µM) | 0.772 (≈ 1.52 µM) | 0 | 16.32 | 0 |
| O=C(Nc1nc(-c2ccccn2)cs1)C1CCN(S(=O)(=O)c2cccs2)CC1 | > 13 | > 13 | > 13 | > 13 | 0.434 (≈ 0.999 µM) | 0 | 9.31 | 0 |
| O=C(/C=C/c1cccs1)N(CCCN1CCOCC1)c1nc2ccccc2s1 | 10.5 (≈ 25.3 µM) | 4.37 (≈ 10.6 µM) | 1.98 (≈ 4.79 µM) | > 13.5 | 4.43 (≈ 10.7 µM) | 0 | 16.32 | 0 |
| O=C(Nc1ccncc1)c1cccn(Cc2ccc(F)cc2)c1=O | > 9.7 | > 9.7 | > 9.7 | 2.53 (≈ 7.83 µM) | 0.45 (≈ 1.39 µM) | 0 | -1 | 0 |
| Cc1ccc(-c2nnc(NC(=O)c3ccc(S(=O)(=O)N4CCc5ccccc5C4)cc3)o2)cc1C | > 14.7 | 10.1 (≈ 20.6 µM) | > 14.7 | 8.86 (≈ 18.1 µM) | 0.538 (≈ 1.1 µM) | 0 | 0 | 0 |
| Cc1ccc(S(=O)(=O)N2CCCc3cc(NC(=O)Oc4ccccc4)ccc32)cc1 | > 12.7 | 0.415 (≈ 0.982 µM) | > 12.7 | 1.76 (≈ 4.17 µM) | > 12.7 | 0 | 0 | 0 |
| CS(=O)(=O)N1CCCc2cc(NC(=O)c3cc4ccccc4oc3=O)ccc21 | > 12 | > 12 | 0.387 (≈ 0.971 µM) | > 12 | > 12 | 0 | 0 | 0 |
| CCN(CC)CCSc1ccc(-c2ccc(Cl)cc2)nn1 | 0.368 (≈ 1.14 µM) | > 9.66 | > 9.66 | > 9.66 | > 9.66 | 0 | 0 | 0 |
| Fc1ccc(Nc2nc(N3CCCC3)nc(N3CCCC3)n2)cc1 | > 10.9 | 0.442 (≈ 1.35 µM) | > 10.9 | > 10.9 | 3.85 (≈ 11.7 µM) | 0 | 9.215 | 0 |
| CN(C)CCN(C(=O)CCCS(=O)(=O)c1ccccc1)c1nc2ccc(F)cc2s1 | > 14.6 | > 14.6 | > 14.6 | > 14.6 | 0.759 (≈ 1.69 µM) | 0 | 12.34 | 33.33 |
| COc1ccc(SCC(=O)Nc2nc(-c3ccccn3)cs2)cc1 | > 10.7 | 0.347 (≈ 0.971 µM) | > 10.7 | > 10.7 | 0.356 (≈ 0.996 µM) | 0 | 86.55 | 0 |
| COc1ccc(Nc2nc(Nc3ccccc3OC)nc(N3CCOCC3)n2)cc1 | 1.19 (≈ 2.91 µM) | 0.422 (≈ 1.03 µM) | 4.32 (≈ 10.6 µM) | 2.08 (≈ 5.1 µM) | 3.98 (≈ 9.74 µM) | 0 | 0 | 0 |
| Cc1cccc(Nc2nc(Nc3ccc4c(c3)OCO4)nc(N3CCOCC3)n2)c1 | 1.06 (≈ 2.62 µM) | 0.42 (≈ 1.03 µM) | 4.3 (≈ 10.6 µM) | 1.82 (≈ 4.49 µM) | 2.05 (≈ 5.03 µM) | 0 | 0 | 0 |
| COc1ccc(Cl)c2sc(NC(=O)c3ccc4c(c3)OCCO4)nc12 | > 11.3 | 3.57 (≈ 9.49 µM) | 0.366 (≈ 0.971 µM) | 3.43 (≈ 9.09 µM) | 0.702 (≈ 1.86 µM) | 0 | 53.4 | 0 |

Further lines, with some results ahead:

| IC50 (Plasmodium falciparum K1) [µg/mL] | IC50 [2] [µg/mL] | IC50 (Leishmania infantum) [µg/mL] | SMILES | IC50 [1] [µg/mL] | IC50 (Trypanosoma cruzi) [µg/mL] | % Inhibition (Schistosoma mansoni) [%] | % Inhibition (Onchocerca lienalis) [%] | % Inhibition (Brugia malayi) [%] |
| --- | --- | --- | --- | --- | --- | --- | --- | --- |
| > 12.9 | 4.08 (≈ 10.4 µM) | 0.418 (≈ 1.06 µM) | COc1ccc(Cl)c2sc(N(CCCN(C)C)C(=O)c3ccco3)nc12 | 4.17 (≈ 10.6 µM) | 1.36 (≈ 3.46 µM) | 0 | 0 | 0 |
| 2.97 (≈ 9.49 µM) | 0.308 (≈ 0.983 µM) | > 9.4 | O=C(Cc1ccc(F)cc1)Nc1nc(-c2ccccn2)cs1 | > 9.4 | 0.334 (≈ 1.07 µM) | 0 | 23.33 | 0 |
| 11 (≈ 24.2 µM) | > 13.6 | > 13.6 | CCOc1ccc2nc(N(Cc3cccnc3)C(=O)CSc3ccc(F)cc3)sc2c1 | > 13.6 | 0.223 (≈ 0.492 µM) | 0 | 26.7 | 0 |
| > 12.6 | > 12.6 | > 12.6 | Cc1ccc2sc(N(Cc3cccnc3)C(=O)CSc3ccccc3)nc2c1C | > 12.6 | 0.938 (≈ 2.24 µM) | 0 | 0 | 0 |
| > 11.9 | 3.86 (≈ 9.71 µM) | > 11.9 | Cc1ccccc1Cn1cc(C(=O)Nc2cccc(Br)c2)ccc1=O | 9.51 (≈ 23.9 µM) | 0.553 (≈ 1.39 µM) | 0 | 26.7 | 0 |
| > 10.5 | > 10.5 | 0.341 (≈ 0.971 µM) | COC(=O)c1ccccc1N(C)C(=O)c1cc2cccnc2n(C)c1=O | > 10.5 | > 10.5 | 0 | 0 | 0 |
| > 11.1 | 0.376 (≈ 1.01 µM) | 3.6 (≈ 9.71 µM) | Cc1nn(-c2ccccc2)c2ncc(C(=O)NCC3CCCO3)c(Cl)c12 (stereo not given) | 3.52 (≈ 9.49 µM) | 0.392 (≈ 1.06 µM) | 0 | 66.7 | 0 |
| 8.26 (≈ 21.5 µM) | 0.292 (≈ 0.759 µM) | 3.74 (≈ 9.71 µM) | Cc1nn(-c2ccc(F)cc2)c2ncc(C(=O)NCc3ccco3)c(Cl)c12 | 1.31 (≈ 3.41 µM) | 0.398 (≈ 1.03 µM) | 25 | 0 | 0 |
| > 14.2 | 2.96 (≈ 6.25 µM) | > 14.2 | CN(Cc1ccco1)S(=O)(=O)c1ccc(C(=O)Nc2nnc(-c3ccccc3Cl)o2)cc1 | 0.807 (≈ 1.71 µM) | 0.465 (≈ 0.983 µM) | 0 | 0 | 0 |
| 10.2 (≈ 21.8 µM) | 4.55 (≈ 9.71 µM) | 9.57 (≈ 20.4 µM) | COc1ccccc1-c1nnc(NC(=O)c2ccc(S(=O)(=O)N(C)Cc3ccco3)cc2)o1 | 5.89 (≈ 12.6 µM) | 0.511 (≈ 1.09 µM) | 0 | 0 | 0 |
| 6.65 (≈ 15 µM) | 4.22 (≈ 9.49 µM) | > 13.3 | CN(Cc1ccco1)S(=O)(=O)c1ccc(C(=O)Nc2nnc(-c3cccs3)o2)cc1 | 2.5 (≈ 5.62 µM) | 0.456 (≈ 1.03 µM) | 0 | 0 | 0 |
| > 11.2 | 0.363 (≈ 0.972 µM) | > 11.2 | O=C(CCCSc1ccc(F)cc1)Nc1nc(-c2ccccn2)cs1 | 3.76 (≈ 10.1 µM) | 0.335 (≈ 0.897 µM) | 0 | 39.33 | 0 |
| 9.42 (≈ 21.8 µM) | 4.2 (≈ 9.71 µM) | > 13 | Cc1ccc(C)c(-c2csc(NC(=O)CCCS(=O)(=O)c3ccc(F)cc3)n2)c1 | 0.999 (≈ 2.31 µM) | 0.588 (≈ 1.36 µM) | 0 | 12.34 | 0 |
| 6 (≈ 13.4 µM) | 4.36 (≈ 9.71 µM) | > 13.5 | O=C(CCCS(=O)(=O)c1ccc(F)cc1)Nc1nc2c(s1)CSc1ccccc1-2 | > 13.5 | 5.29 (≈ 11.8 µM) | 100 | 66.33 | 0 |
| > 11.6 | > 11.6 | 0.377 (≈ 0.972 µM) | COc1ccc(Cl)c2sc(NC(=O)c3ccc(Cl)cc3Cl)nc12 | 4.96 (≈ 12.8 µM) | 3.62 (≈ 9.34 µM) | 0 | 0 | 0 |
